Key:
[1] = oral 20 mg/kg, acyl carbon radiolabelled FA; cited from earlier work
HNSCC = conditions: oral dose of 25 mg/kg per day; cited from earlier work
[2] = cited from earlier work
[3] = Tolerability / toxicity observation during the pharmacokinetic studies; type: in vivo, Sprague-Dawley rats
Procedure, shortened: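 Male Sprague-Dawley rats with jugular catheters were watched for toxic signs, including chromodacryorrhea, while on the pharmacokinetic study. Nine rats each received 25 mg/kg IV and 25 mg/kg PO (gavage) in saline, with sampling to 8 h. Separate IV dosing was at 10, 25 and 75 mg/kg. Animals were killed in a CO2 chamber after each study.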

[4] = cited from earlier work; remark: listed apart in the source
[5] = Pharmacokinetics of FA after IV and oral; type: in vivo, Sprague-Dawley rats; conditions: for clearance: Sprague-Dawley, rat, serum, iv

CCCCc1ccc(C(=O)O)nc1 [fusaric acid, 5-butlypicolinic acid]
calculated FA concentration at peak radioactivity [1]: 42 ± 7.4 µg/mL | efficacy toward HNSCC (HNSCC): efficacious | FA excreted unchanged in the urine [2]: < 5% | Toxicity (i.e., chromodacyrea) ([3]; 25 mg/kg IV and PO, nine animals): not observed | adverse effects ([3]; IV doses of 10, 25, and 75 mg/kg): no adverse effects observed | dose at which adverse effects were observed [4]: 100 mg/kg | time until FA serum concentration fell below the lower limit of quantitation (10 µM) ([5]; 25 mg/kg IV or PO, all animals): ≤ 4 h | Vd (apparent volume of distribution) ([5]; 25 mg/kg oral, average): 182 ± 27 mL | clearance ([5]; 10 mg/kg, 10 mg/kg IV): 0.783 mL/min | clearance ([5]; 25 mg/kg, 25 mg/kg IV): 1.35 mL/min
